Data reported in ChEMBL document CHEMBL4190386, “Discovery of 6-(pyrimidin-5-ylmethyl)quinoline-8-carboxamide negative allosteric modulators of metabotropic glutamate receptor subtype 5” (Bioorg Med Chem Lett, 2018).
Activity calls are given as the source filed them. The calls are words filed in the database; no cut-off is given here.

What was measured:
[1] = biological target: Metabotropic glutamate receptor 5 (Rattus norvegicus, UniProt P31424); test: Negative allosteric modulator activity at rat mGlu5 receptor expressed in HEK293A cells assessed as inhibition of EC80 glutamate-induced Ca2+ mobilization by Fluo-4 AM dye based fluorescence assay; format: functional, cell-based
Metabotropic glutamate receptor 5, sequence (P31424 whole entry): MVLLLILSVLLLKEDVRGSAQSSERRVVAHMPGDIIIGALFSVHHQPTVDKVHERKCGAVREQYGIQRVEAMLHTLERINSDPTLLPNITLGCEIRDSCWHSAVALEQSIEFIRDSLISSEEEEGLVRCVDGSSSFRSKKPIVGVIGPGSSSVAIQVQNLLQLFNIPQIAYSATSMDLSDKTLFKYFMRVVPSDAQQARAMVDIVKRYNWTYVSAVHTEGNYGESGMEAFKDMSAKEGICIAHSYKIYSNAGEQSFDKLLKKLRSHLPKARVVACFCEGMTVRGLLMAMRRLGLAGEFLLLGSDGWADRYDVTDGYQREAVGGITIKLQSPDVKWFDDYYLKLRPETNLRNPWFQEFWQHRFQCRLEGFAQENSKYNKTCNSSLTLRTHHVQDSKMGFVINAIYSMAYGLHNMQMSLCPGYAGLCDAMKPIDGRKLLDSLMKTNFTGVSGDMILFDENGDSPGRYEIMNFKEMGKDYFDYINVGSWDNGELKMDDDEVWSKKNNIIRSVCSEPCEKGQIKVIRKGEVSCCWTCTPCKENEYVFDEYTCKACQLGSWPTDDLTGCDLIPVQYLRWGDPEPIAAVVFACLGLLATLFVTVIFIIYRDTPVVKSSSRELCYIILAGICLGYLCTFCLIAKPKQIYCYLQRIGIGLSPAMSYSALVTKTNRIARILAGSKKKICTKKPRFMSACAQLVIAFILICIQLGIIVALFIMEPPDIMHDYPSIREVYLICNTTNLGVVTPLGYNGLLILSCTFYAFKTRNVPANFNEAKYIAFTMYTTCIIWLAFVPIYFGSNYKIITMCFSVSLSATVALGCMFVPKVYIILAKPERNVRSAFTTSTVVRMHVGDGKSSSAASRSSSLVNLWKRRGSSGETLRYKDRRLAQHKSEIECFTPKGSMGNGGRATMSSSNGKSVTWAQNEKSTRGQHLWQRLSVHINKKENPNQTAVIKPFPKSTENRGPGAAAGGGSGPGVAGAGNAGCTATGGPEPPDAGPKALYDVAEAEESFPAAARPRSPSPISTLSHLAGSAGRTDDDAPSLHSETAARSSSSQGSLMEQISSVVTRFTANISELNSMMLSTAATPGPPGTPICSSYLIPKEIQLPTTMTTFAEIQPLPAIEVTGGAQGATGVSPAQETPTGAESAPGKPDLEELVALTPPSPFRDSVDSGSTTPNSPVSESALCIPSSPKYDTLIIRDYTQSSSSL

[2] = biological target: Metabotropic glutamate receptor 5 (Rattus norvegicus) (UniProt P31424); test: Negative allosteric modulator activity at rat mGlu5 receptor expressed in HEK293A cells assessed as EC80 glutamate-induced maximum Ca2+ mobilization response at 30 uM relative to 100 uM glutamate by Fluo-4 AM dye based fluorescence assay; format: functional, cell-based
Metabotropic glutamate receptor 5 (Rattus norvegicus), sequence (P31424 21-1203 limits assumed): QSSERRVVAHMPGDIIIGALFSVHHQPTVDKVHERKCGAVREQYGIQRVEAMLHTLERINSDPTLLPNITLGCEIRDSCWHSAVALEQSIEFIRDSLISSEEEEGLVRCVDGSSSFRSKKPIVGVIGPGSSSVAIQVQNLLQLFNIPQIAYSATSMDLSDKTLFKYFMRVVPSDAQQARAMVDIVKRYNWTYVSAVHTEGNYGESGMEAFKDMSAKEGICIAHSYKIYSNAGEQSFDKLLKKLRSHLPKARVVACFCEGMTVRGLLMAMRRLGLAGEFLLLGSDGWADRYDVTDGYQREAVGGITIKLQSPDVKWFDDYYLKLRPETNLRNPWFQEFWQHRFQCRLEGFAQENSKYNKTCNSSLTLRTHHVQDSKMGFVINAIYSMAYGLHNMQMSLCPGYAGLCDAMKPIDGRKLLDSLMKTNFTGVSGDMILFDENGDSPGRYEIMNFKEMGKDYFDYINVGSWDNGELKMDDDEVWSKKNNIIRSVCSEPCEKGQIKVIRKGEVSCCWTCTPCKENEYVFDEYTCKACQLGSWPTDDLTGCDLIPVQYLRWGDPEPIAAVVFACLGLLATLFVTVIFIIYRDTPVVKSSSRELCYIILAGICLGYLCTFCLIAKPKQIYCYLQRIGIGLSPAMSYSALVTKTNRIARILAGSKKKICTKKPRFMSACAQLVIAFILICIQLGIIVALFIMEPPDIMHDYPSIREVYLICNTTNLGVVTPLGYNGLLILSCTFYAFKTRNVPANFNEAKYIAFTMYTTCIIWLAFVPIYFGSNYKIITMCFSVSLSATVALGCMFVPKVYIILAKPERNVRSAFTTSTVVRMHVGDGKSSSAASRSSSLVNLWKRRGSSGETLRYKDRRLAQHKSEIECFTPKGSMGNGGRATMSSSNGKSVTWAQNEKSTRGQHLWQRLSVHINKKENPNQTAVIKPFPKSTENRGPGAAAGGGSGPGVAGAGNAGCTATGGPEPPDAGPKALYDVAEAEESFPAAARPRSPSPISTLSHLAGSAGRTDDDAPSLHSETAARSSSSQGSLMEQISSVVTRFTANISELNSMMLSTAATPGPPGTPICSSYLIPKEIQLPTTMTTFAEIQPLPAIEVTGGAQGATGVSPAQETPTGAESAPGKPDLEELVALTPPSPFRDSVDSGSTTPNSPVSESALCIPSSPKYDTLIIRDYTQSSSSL

[3] = Metabolic stability in rat hepatic S9 fraction assessed as NADPH dependent metabolism incubated for 60 mins by LC/MS analysis; format: ADME, subcellular, Liver; conditions: read-out: Drug metabolism
[4] = Metabolic stability in human hepatic S9 fraction assessed as NADPH dependent metabolism incubated for 60 mins by LC/MS analysis; format: ADME, subcellular, Liver; conditions: read-out: Drug metabolism
[5] = Drug metabolism in rat whole blood treated with N-(4-methylthiazol-2-yl)-6-nicotinoylquinoline-8-carboxamide assessed as compound formation at 37 degC incubated for 1 hr; format: ADME, tissue-based
[6] = in vitro; conditions: human, plasma
[7] = in vitro; conditions: rat, plasma
[8] = Mean residence time in rat at 1 mg/kg, iv; format: ADME, organism-based; conditions: in vivo
Method in brief: (§1)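 Rat intravenous PK: n = 2 male Sprague-Dawley rats, 1.0 mg/kg IV in 10% ethanol/90% PEG 400. Parent and the alcohol metabolite were measured in plasma. MRT = mean residence time.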

[9] = Half life in rat at 1 mg/kg, iv; format: ADME, organism-based; conditions: in vivo; method in brief: as §1
[10] = system: Rattus norvegicus; test: Volume of distribution at steady state in rat assessed as 6-(hydroxy(pyridin-3-yl)methyl)-N-(4-methylthiazol-2-yl)quinoline-8-carboxamide formation at 1 mg/kg, iv; format: ADME, organism-based; conditions: in vivo; method in brief: as §1
[11] = Drug metabolism in rat whole blood assessed as 6-(hydroxy(pyridin-3-yl)methyl)-N-(4-methylthiazol-2-yl)quinoline-8-carboxamide formation at 37 degC incubated for 1 hr; format: ADME, tissue-based
[12] = Volume of distribution at steady state in rat at 1 mg/kg, iv; format: ADME, organism-based; conditions: in vivo, read-out: Vdss; method in brief: as §1
[13] = system: Rattus norvegicus; test: Half life in rat assessed as 6-(hydroxy(pyridin-3-yl)methyl)-N-(4-methylthiazol-2-yl)quinoline-8-carboxamide formation at 1 mg/kg, iv; format: ADME, organism-based; conditions: in vivo; method in brief: as §1
[14] = system: Rattus norvegicus; test: Mean residence time in rat assessed as 6-(hydroxy(pyridin-3-yl)methyl)-N-(4-methylthiazol-2-yl)quinoline-8-carboxamide formation at 1 mg/kg, iv; format: ADME, organism-based; conditions: in vivo; method in brief: as §1
[15] = biological target: Metabotropic glutamate receptor 5 (Homo sapiens) (UniProt P41594); test: Negative allosteric modulation of human mGlu5 receptor expressed in HEK293A cells assessed as reduction in glutamate-induced calcium mobilization at 10 uM by Fluo-4--AM dye based fluorescence assay; format: functional, cell-based
[16] = biological target: Metabotropic glutamate receptor 7 (Rattus norvegicus) (UniProt P35400); test: Negative allosteric modulation of rat mGlu7 receptor expressed in HEK cells harboring GIRK assessed as reduction in L-AP4-induced thallium flux at 10 uM preincubated for 5 mins followed by glutamate addition measured after 2 mins by BTC-AM-dye based fluorescence assay; format: functional, cell-based
[17] = biological target: Metabotropic glutamate receptor 8 (Rattus norvegicus) (UniProt P70579); test: Negative allosteric modulation of rat mGlu8 receptor expressed in HEK cells harboring GIRK assessed as reduction in glutamate-induced thallium flux at 10 uM preincubated for 5 mins followed by glutamate addition measured after 2 mins by BTC-AM-dye based fluorescence assay; format: functional, cell-based
[18] = biological target: Metabotropic glutamate receptor 2 (Rattus norvegicus) (UniProt P31421); test: Negative allosteric modulation of rat mGlu2 receptor expressed in HEK cells harboring GIRK assessed as reduction in glutamate-induced thallium flux at 10 uM preincubated for 5 mins followed by glutamate addition measured after 2 mins by BTC-AM-dye based fluorescence assay; format: functional, cell-based
[19] = biological target: Metabotropic glutamate receptor 6 (Rattus norvegicus) (UniProt P35349); test: Negative allosteric modulation of rat mGlu6 receptor expressed in HEK cells harboring GIRK assessed as reduction in glutamate-induced thallium flux at 10 uM preincubated for 5 mins followed by glutamate addition measured after 2 mins by BTC-AM-dye based fluorescence assay; format: functional, cell-based
[20] = biological target: Metabotropic glutamate receptor 1 (Rattus norvegicus) (UniProt P23385); test: Negative allosteric modulation of rat mGlu1 receptor expressed in HEK293 cells assessed as reduction in glutamate-induced calcium mobilization at 10 uM preincubated for 2.3 mins followed by glutamate addition measured after 2.6 mins by Fluo-4--AM dye based fluorescence assay; format: functional, cell-based
Metabotropic glutamate receptor 1 (Rattus norvegicus), sequence (P23385 19-1199 limits assumed): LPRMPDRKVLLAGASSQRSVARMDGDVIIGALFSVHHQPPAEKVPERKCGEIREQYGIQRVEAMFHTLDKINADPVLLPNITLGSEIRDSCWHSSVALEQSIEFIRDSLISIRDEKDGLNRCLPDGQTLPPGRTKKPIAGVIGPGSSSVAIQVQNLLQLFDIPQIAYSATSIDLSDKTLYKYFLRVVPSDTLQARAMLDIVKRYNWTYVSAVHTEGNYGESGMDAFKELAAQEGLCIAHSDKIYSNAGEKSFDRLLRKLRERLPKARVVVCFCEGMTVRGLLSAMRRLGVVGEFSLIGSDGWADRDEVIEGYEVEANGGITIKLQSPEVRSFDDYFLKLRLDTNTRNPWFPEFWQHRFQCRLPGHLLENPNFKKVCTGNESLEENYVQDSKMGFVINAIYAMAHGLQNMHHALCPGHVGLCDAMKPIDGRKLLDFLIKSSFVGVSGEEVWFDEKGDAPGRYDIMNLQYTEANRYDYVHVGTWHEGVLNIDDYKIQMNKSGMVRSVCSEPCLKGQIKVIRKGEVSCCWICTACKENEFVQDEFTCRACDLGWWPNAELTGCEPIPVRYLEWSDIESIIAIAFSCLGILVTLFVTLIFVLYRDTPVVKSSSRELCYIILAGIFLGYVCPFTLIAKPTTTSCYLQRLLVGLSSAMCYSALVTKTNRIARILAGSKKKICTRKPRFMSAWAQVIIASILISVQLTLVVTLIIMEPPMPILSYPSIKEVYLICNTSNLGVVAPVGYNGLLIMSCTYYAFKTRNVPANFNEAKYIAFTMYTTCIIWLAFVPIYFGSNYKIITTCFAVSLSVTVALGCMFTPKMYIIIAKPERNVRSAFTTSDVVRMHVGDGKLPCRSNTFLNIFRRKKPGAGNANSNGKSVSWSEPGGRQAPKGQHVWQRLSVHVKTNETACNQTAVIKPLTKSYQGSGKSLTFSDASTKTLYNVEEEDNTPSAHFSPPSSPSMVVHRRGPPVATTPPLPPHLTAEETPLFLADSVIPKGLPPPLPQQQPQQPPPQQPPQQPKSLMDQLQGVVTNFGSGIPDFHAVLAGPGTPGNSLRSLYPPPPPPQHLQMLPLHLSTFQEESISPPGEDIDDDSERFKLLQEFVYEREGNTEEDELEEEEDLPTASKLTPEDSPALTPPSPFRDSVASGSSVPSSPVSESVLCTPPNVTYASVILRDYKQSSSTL

[21] = biological target: Metabotropic glutamate receptor 4 (Rattus norvegicus) (UniProt P31423); test: Negative allosteric modulation of rat mGlu4 receptor expressed in HEK cells harboring GIRK assessed as reduction in glutamate-induced thallium flux at 10 uM preincubated for 5 mins followed by glutamate addition measured after 2 mins by BTC-AM-dye based fluorescence assay; format: functional, cell-based
Metabotropic glutamate receptor 4 (Rattus norvegicus), sequence (P31423 whole entry): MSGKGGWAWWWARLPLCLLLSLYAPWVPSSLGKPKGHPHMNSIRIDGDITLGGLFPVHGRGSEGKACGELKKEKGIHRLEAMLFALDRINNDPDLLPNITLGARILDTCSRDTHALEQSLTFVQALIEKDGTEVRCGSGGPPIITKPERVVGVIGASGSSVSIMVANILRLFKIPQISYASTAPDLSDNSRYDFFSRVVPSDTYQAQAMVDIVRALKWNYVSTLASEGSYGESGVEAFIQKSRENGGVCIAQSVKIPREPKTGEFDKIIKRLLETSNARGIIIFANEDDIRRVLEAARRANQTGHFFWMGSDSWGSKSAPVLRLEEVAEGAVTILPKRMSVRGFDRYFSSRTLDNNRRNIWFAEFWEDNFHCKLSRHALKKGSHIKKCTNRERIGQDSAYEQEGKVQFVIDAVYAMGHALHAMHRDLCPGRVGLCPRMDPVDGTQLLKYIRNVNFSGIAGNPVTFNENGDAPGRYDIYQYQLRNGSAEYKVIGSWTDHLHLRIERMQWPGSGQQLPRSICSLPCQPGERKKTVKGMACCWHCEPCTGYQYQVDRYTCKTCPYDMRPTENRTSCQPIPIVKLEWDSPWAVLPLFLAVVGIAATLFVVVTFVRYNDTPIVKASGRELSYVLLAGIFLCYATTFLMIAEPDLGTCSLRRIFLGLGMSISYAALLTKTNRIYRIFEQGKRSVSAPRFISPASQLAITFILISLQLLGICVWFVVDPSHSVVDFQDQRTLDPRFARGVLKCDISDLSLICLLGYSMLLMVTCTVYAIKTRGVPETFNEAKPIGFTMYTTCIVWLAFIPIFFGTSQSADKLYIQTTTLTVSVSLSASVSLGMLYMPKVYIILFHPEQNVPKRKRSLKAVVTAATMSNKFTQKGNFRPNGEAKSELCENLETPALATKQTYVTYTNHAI

[22] = biological target: Metabotropic glutamate receptor 3 (Rattus norvegicus) (UniProt P31422); test: Negative allosteric modulation of rat mGlu3 receptor expressed in HEK cells harboring GIRK assessed as reduction in glutamate-induced thallium flux at 10 uM preincubated for 5 mins followed by glutamate addition measured after 2 mins by BTC-AM-dye based fluorescence assay; format: functional, cell-based

IC50 [1]	%max [2]	Compound	also measured
217 nM	1.5%	O=C(Nc1ccc(F)cn1)c1cc(C(F)c2cncnc2)cc2cccnc12 (centres undefined)	
589 nM	1.4%	Cc1csc(NC(=O)c2cc(C(C)c3cncnc3)cc3cccnc23)n1 (centres undefined)	
676 nM	3%	Cc1ccc(NC(=O)c2cc(C(F)(F)c3cncnc3)cc3cccnc23)nc1	
378 nM	1.7%	Cc1csc(NC(=O)c2cc(C(F)c3cncnc3)cc3cccnc23)n1 (centres undefined)	metabolised at 1 h [3]: 55%; metabolised at 1 h [4]: 27%
1750 nM	1.8%	COC(c1cncnc1)c1cc(C(=O)Nc2nc(C)cs2)c2ncccc2c1 (centres undefined)	
558 nM	3%	O=C(Nc1nc(C2CC2)cs1)c1cc(C(F)(F)c2cncnc2)cc2cccnc12	
> 30000 nM		N#Cc1ccc(NC(=O)c2cc(C(F)(F)c3cncnc3)cc3cccnc23)nc1	
> 30000 nM		N#Cc1ccnc(NC(=O)c2cc(C(F)(F)c3cncnc3)cc3cccnc23)c1	
842 nM	2.7%	O=C(c1cncnc1)c1cc(C(=O)Nc2ccc(F)cn2)c2ncccc2c1	
1520 nM	1.5%	CC(c1cncnc1)c1cc(C(=O)Nc2ccc(F)cn2)c2ncccc2c1 (centres undefined)	
> 10000 nM		Cc1csc(NC(=O)c2cc(C(O)c3cncnc3)cc3cccnc23)n1 (centres undefined)	Drug uptake [5]: Active
> 30000 nM		COc1ccnc(NC(=O)c2cc(C(F)(F)c3cncnc3)cc3cccnc23)c1	
		O=C(Nc1ccc(F)cn1)c1cc(Oc2cncc(F)c2)cn2ncnc12	fraction unbound at 4 h, 5 µM [6]: 0.071; fraction unbound at 4 h, 5 µM [7]: 0.066
417 nM	1.5%	Cc1cccc(NC(=O)c2cc(C(=O)c3cncnc3)cc3cccnc23)n1	
392 nM	4.5%	O=C(Nc1ccc(F)cn1)c1cc(C(F)(F)c2cncnc2)cc2cccnc12	
8 nM		O=C(Nc1ccc(F)cn1)c1cc(Oc2cncc(F)c2)cc2cccnc12	
172 nM	1.3%	Cc1csc(NC(=O)c2cc(C(=O)c3cncnc3)cc3cccnc23)n1	MRT [8]: 19 min; half-life [9]: 30 min; Vdss [10]: 10 L/kg; Drug metabolism [11]: Metabolite_Detected; Vd [12]: 50 L/kg; t1/2 [13]: 171 min; MRT [14]: 107 min
3600 nM	7.8%	CCc1cccc(NC(=O)c2cc(C(F)(F)c3cncnc3)cc3cccnc23)n1	
1610 nM	7.1%	COc1cccc(NC(=O)c2cc(C(F)(F)c3cncnc3)cc3cccnc23)n1	
		Cc1csc(NC(=O)c2cc(C(F)(F)c3cncnc3)cc3cccnc23)n1	inhibition [15]: Active; inhibition [16]: inactive; inhibition [17]: inactive; inhibition [18]: inactive; inhibition [19]: inactive; inhibition [20]: inactive; inhibition [21]: inactive; inhibition [22]: inactive
> 10000 nM	44%	Cc1ccnc(NC(=O)c2cc(C(F)(F)c3cncnc3)cc3cccnc23)c1	
1100 nM	2.7%	Cc1cccc(NC(=O)c2cc(C(F)(F)c3cncnc3)cc3cccnc23)n1	
3480 nM	2.9%	COC(c1cncnc1)c1cc(C(=O)Nc2ccc(F)cn2)c2ncccc2c1 (centres undefined)	

Compound	IC50 [1]	%max [2]	also measured
O=C(c1cncnc1)c1cc(C(=O)Nc2cccc(F)n2)c2ncccc2c1	> 10000 nM	12.5%	
